Experimental data of several laboratories.
Protocols differ between the studies behind these lines. pIC50: −log10 of the molar value. In brackets after ≈: the same amount, converted by molar mass.

SMILES | target or system | assay | system | setting | quantity | result
[H]/N=C(/N)N[C@H]1[C@H](O)[C@@H](O)[C@H](O[C@@H]2O[C@@H](C)[C@](O)(C=O)[C@H]2O[C@@H]2O[C@@H](CO)[C@H](O)[C@@H](O)[C@@H]2NC)[C@@H](N/C(N)=N\[H])[C@@H]1O | Klebsiella pneumoniae | microbial growth, broth dilution | ATCC43816 | – | MIC | 2 µg/mL (≈ 3.44 µM)
N#Cc1nc[n]([Au][PH](c2ccccc2)(c2ccccc2)c2ccccc2)c1C#N | IMR-90 | cell growth or viability, MTT | – | 48 h | pIC50 | 4.19
NCC[C@H](O)C(=O)N[C@@H]1C[C@H](N)[C@@H](O[C@H]2O[C@H](CN)[C@@H](O)[C@H](O)[C@H]2O)[C@H](O)[C@H]1O[C@H]1O[C@H](CO)[C@@H](O)[C@H](N)[C@H]1O | Mycobacterium tuberculosis variant bovis BCG | microbial growth | BCG | – | MIC50 | 0.32 µg/mL (≈ 0.546 µM)
Clc1nc[n]([Au][PH](c2ccccc2)(c2ccccc2)c2ccccc2)c1Cl | IMR-90 | cell growth or viability, MTT | – | 48 h | pIC50 | 4.26
N.N.[Cl][Pt][Cl] | CA46 | cell growth or viability, ATP luminescence | – | 10 µM, 72 h | inhibition | 95%
C[C@H]1COc2c(N3CCN(C)CC3)c(F)cc3c(=O)c(C(=O)O)cn1c23 | Klebsiella pneumoniae | microbial growth | ATCCBAA1705 | drug-resistant strain | MIC | > 8 µg/mL
NNC(=O)c1ccncc1 | Mycobacterium tuberculosis variant bovis BCG | microbial growth | BCG | – | MIC90 | 0.24 µg/mL (≈ 1.75 µM)
c1ccc([Se][Au]=[c]2n(C3CCCCC3)ccn2C2CCCCC2)cc1 | HT-29 | cell growth or viability, crystal violet | – | – | pIC50 | 5.96
C[C@@H](O)[C@H]1C(=O)N2C(C(=O)O)=C(S[C@@H]3CN[C@H](C(=O)N(C)C)C3)[C@H](C)[C@H]12 | Klebsiella pneumoniae | microbial growth | ATCCBAA1705 | drug-resistant strain | MIC | > 8 µg/mL
